Assay results published in ChEMBL document CHEMBL3399923, “Design and synthesis of new bioisosteres of spirooxindoles (MI-63/219) as anti-breast cancer agents” (Bioorg Med Chem, 2015).
Active and inactive are the calls of the source. The calls are words filed in the database; no cut-off is given here.

What was measured:
MCF7 [1] = assay: Cytotoxicity against human MCF7 cells after 48 hrs by MTT assay; assay type: functional, cell-based; settings: MCF7, 48 h
In short: (§1)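 MTT viability screen for cytotoxicity across the breast cancer and normal kidney epithelial lines; IC50 reported in µM.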

Vero = assay: Cytotoxicity against African green monkey Vero cells after 48 hrs by MTT assay; assay type: cell-based; settings: Chlorocebus sabaeus; in short: as §1
HEK293 = assay: Cytotoxicity against human HEK293 cells after 48 hrs by MTT assay; assay type: cell-based; settings: HEK293, 48 h; in short: as §1
MDA-MB-231 = assay: Cytotoxicity against human MDA-MB-231 cells after 48 hrs by MTT assay; assay type: functional, cell-based; settings: MDA-MB-231, 48 h; in short: as §1
Mus musculus [2] = assay: Antitumor activity against human MCF7 cells xenografted in nude mouse assessed as reduction in phosphorylated Rb level at 20 mg/kg, po administered for 14 days by Western blotting analysis; assay type: functional, organism-based; design: dose 20 mg/kg
Mus musculus [3] = assay: Toxicity in nude mouse xenografted with human MCF7 cells assessed as change in spleen at 20 mg/kg, po administered for 14 days by histomorphology relative to vehicle-treated control; assay type: organism-based; design: dose 20 mg/kg, route oral; settings: in vivo, 336 h
In short: (§2)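 MCF-7 xenograft tumors were induced in athymic nude mice and dosed at 20 mg/kg body weight/day for 14 days, alongside a vehicle-treated group. Tumor volume, average tumor size and body weight were tracked. Liver, lungs, spleen, uterus and kidney were examined histomorphologically against vehicle.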

MCF7 [4] = assay: Increase in p53 protein expression in human MCF7 cells; assay type: functional, cell-based
MCF7 [5] = assay: Increase in p53 mRNA expression in human MCF7 cells at 2.5 to 7.5 uM by RT-PCR analysis; assay type: functional, cell-based
In short: (§3)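 p53 and MDM2 mRNA were measured by real-time quantitative PCR in vehicle- versus compound-treated MCF-7 or primary breast cancer cells. Data are the mean of three separate experiments with SEM, compared with control.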

MCF7 [6] = assay: Increase in MDM2 protein expression in human MCF7 cells; assay type: functional, cell-based
MCF7 [7] = assay: Increase in MDM2 mRNA expression in human MCF7 cells at 2.5 to 7.5 uM by RT-PCR analysis; assay type: functional, cell-based; in short: as §3
Mus musculus [8] = assay: Antitumor activity against human MCF7 cells xenografted in nude mouse assessed as reduction in cyclin D1 protein expression at 20 mg/kg, po administered for 14 days by Western blotting analysis; assay type: functional, organism-based; design: dose 20 mg/kg
Homo sapiens [9] = species: Homo sapiens; assay: Increase in p53 protein expression in human primary breast adenocarcinoma cells; assay type: functional
Homo sapiens [10] = species: Homo sapiens; assay: Increase in p53 mRNA expression in human primary breast adenocarcinoma cells at 2.5 to 7.5 uM by RT-PCR analysis; assay type: functional; in short: as §3
[11] = Cell cycle arrest in human primary breast adenocarcinoma cells assessed as accumulation at G1 phase at 7.5 uM after 48 hrs by propidium iodide staining-based flow cytometry (reference value: 60%); assay type: functional
In short: (§4)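 Cells were exposed to 7.5µM, then stained with propidium iodide and analysed by flow cytometry for the percentage of cells in each cell-cycle phase. Mean with SEM is from three independent experiments, compared with control.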

MCF7 [12] = assay: Cell cycle arrest in human MCF7 cells assessed as accumulation at G1 phase at 7.5 uM after 48 hrs by propidium iodide staining-based flow cytometry (reference value: 60%); assay type: functional; in short: as §4
Homo sapiens [13] = species: Homo sapiens; assay: Increase in MDM2 mRNA expression in human primary breast adenocarcinoma cells at 2.5 to 7.5 uM by RT-PCR analysis; assay type: functional; in short: as §3
Mus musculus [14] = assay: Toxicity in nude mouse xenografted with human MCF7 cells assessed as change in liver at 20 mg/kg, po administered for 14 days by histomorphology relative to vehicle-treated control; assay type: organism-based; design: dose 20 mg/kg, route oral; settings: in vivo, 336 h; in short: as §2
Homo sapiens [15] = species: Homo sapiens; assay: Increase in MDM2 protein expression in human primary breast adenocarcinoma cells; assay type: functional
MCF7 [16] = assay: Increase in p21 protein expression in human MCF7 cells at 7.5 uM by immunoblotting analysis relative to control; assay type: functional
In short: (§5)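 Western blot of cell-cycle regulatory proteins (p21, cyclin D1, phospho-Rb) in MCF-7 or primary breast cancer cells. Densitometric quantitation is given as fold change versus control; mean with SEM, n = 3.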

Mus musculus [17] = assay: Toxicity in nude mouse xenografted with human MCF7 cells assessed as change in kidney at 20 mg/kg, po administered for 14 days by histomorphology relative to vehicle-treated control; assay type: organism-based; design: dose 20 mg/kg, route oral; settings: in vivo, 336 h; in short: as §2
MCF7 [18] = assay: Increase in p53 […] in human MCF7 cells assessed as increase in p21 promoter activity after 18 hrs by luciferase reporter gene assay; assay type: functional, cell-based
MCF7 [19] = assay: Increase in p21 mRNA expression in human MCF7 cells at 5 to 7.5 uM by RT-PCR analysis; assay type: functional, cell-based
In short: (§6)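 Real-time quantitative PCR of p21, cyclin D1, A1, B1 and E1 mRNA in treated MCF-7 cells. Mean with SEM, n = 3, compared with control.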

MCF7 [20] = assay: Increase in p21 protein expression in human MCF7 cells assessed as reduction in Rb phosphorylation at 2.5 to 7.5 uM by immunoblotting analysis; assay type: functional, cell-based; in short: as §5
Mus musculus [21] = assay: Antitumor activity against human MCF7 cells xenografted in nude mouse assessed as increase in p21 protein expression at 20 mg/kg, po administered for 14 days by Western blotting analysis; assay type: functional, organism-based; design: dose 20 mg/kg
Homo sapiens [22] = species: Homo sapiens; assay: Increase in p21 protein expression in human primary breast adenocarcinoma cells assessed as reduction in Rb phosphorylation at 2.5 to 7.5 uM by immunoblotting analysis; assay type: functional; in short: as §5
[23] = Increase in p21 protein expression in human primary breast adenocarcinoma cells at 7.5 uM by immunoblotting analysis relative to control; assay type: functional; in short: as §5
Mus musculus [24] = assay: Toxicity in nude mouse xenografted with human MCF7 cells assessed as change in lungs at 20 mg/kg, po administered for 14 days by histomorphology relative to vehicle-treated control; assay type: organism-based; design: dose 20 mg/kg, route oral; settings: in vivo, 336 h; in short: as §2
MCF7 [25] = assay: Cell cycle arrest at G2/M phase in human MCF7 cells assessed as reduction in cyclin B1 mRNA expression at 2.5 to 7.5 uM after 48 hrs by RT-PCR analysis; assay type: functional, cell-based; in short: as §6
Mus musculus [26] = assay: Toxicity in nude mouse xenografted with human MCF7 cells assessed as change in uterus at 20 mg/kg, po administered for 14 days by histomorphology relative to vehicle-treated control; assay type: organism-based; design: dose 20 mg/kg, route oral; settings: in vivo, 336 h; in short: as §2
MCF7 [27] = assay: Increase in p21 protein expression in human MCF7 cells assessed as reduction in cyclin D1 expression at 2.5 to 7.5 uM by immunoblotting analysis; assay type: functional, cell-based; in short: as §5
MCF7 [28] = assay: Antitumor activity against human MCF7 cells xenografted in nude mouse assessed as reduction in tumor size at 20 mg/kg, po administered for 14 days relative to vehicle-treated control; assay type: functional; design: scale not given: the % may be the effect or the level left; in short: as §2
MCF7 [29] = assay: Cell cycle arrest at G1/S phase in human MCF7 cells assessed as reduction in cyclin D1 mRNA expression at 2.5 to 7.5 uM after 48 hrs by RT-PCR analysis; assay type: functional, cell-based; in short: as §6
MCF7 [30] = assay: Cell cycle arrest at G1/S phase in human MCF7 cells assessed as reduction in cyclin A1 mRNA expression at 2.5 to 7.5 uM after 48 hrs by RT-PCR analysis; assay type: functional, cell-based; in short: as §6
Homo sapiens [31] = species: Homo sapiens; assay: Increase in p21 protein expression in human primary breast adenocarcinoma cells assessed as reduction in cyclin D1 expression at 2.5 to 7.5 uM by immunoblotting analysis; assay type: functional; in short: as §5
MCF7 [32] = assay: Antitumor activity against human MCF7 cells xenografted in nude mouse assessed as reduction in tumor volume at 20 mg/kg, po administered for 14 days relative to vehicle-treated control; assay type: functional; design: scale not given: the % may be the effect or the level left; in short: as §2
MCF7 [33] = assay: Cell cycle arrest at G1/S phase in human MCF7 cells assessed as reduction in cyclin E1 mRNA expression at 2.5 to 7.5 uM after 48 hrs by RT-PCR analysis; assay type: functional, cell-based; in short: as §6
Mus musculus [34] = assay: Toxicity in nude mouse xenografted with human MCF7 cells assessed as change in body weight at 20 mg/kg, po administered for 14 days relative to vehicle-treated control; assay type: organism-based; design: dose 20 mg/kg, route oral; settings: in vivo, 336 h; in short: as §2

COc1ccc(C2=N[C@@H](c3ccc(Cl)cc3)[C@@H](c3ccc(Cl)cc3)N2C(=O)N2CCNC(=O)C2)c(OC(C)C)c1 [NUTLIN-3]
IC50 (MCF7 [1]): 11.6 µM
IC50 (Vero): > 50 µM
IC50 (HEK293): > 50 µM
IC50 (MDA-MB-231): 23.5 µM

O=C(c1ccc(OCCN2CCOCC2)cc1)C1[C@H](c2ccccc2)[C@@H](c2ccccc2)NC12C(=O)Nc1ccc(Cl)cc12 (some centres undefined)
IC50 (MCF7 [1]): 18 µM
IC50 (Vero): 30.8 µM
IC50 (HEK293): 25.4 µM
IC50 (MDA-MB-231): 19.2 µM

O=C(c1ccc([N+](=O)[O-])cc1)C1[C@H](c2ccccc2)[C@@H](c2ccccc2)NC12C(=O)Nc1ccccc12 (some centres undefined)
IC50 (MCF7 [1]): 15.5 µM
IC50 (Vero): > 50 µM
IC50 (HEK293): 21.4 µM
IC50 (MDA-MB-231): 29.5 µM

O=C(c1ccc(OCCN2CCCCC2)cc1)C1[C@H](c2ccccc2)[C@@H](c2ccccc2)NC12C(=O)Nc1ccc([N+](=O)[O-])cc12 (some centres undefined)
IC50 (MCF7 [1]): 15.2 µM
IC50 (Vero): 22.4 µM
IC50 (HEK293): 18.8 µM
IC50 (MDA-MB-231): 13.5 µM

O=C(c1ccc(OCCN2CCCCC2)cc1)C1[C@H](c2ccccc2)[C@@H](c2ccccc2)NC12C(=O)Nc1ccccc12 (some centres undefined)
IC50 (MCF7 [1]): 13.9 µM
IC50 (Vero): 32.4 µM
IC50 (HEK293): 30.8 µM
IC50 (MDA-MB-231): 28.2 µM

CC(CN(C)C)Oc1ccc(C(=O)C2[C@H](c3ccccc3)[C@@H](c3ccccc3)NC23C(=O)Nc2ccccc23)cc1 (some centres undefined)
IC50 (MCF7 [1]): 20.5 µM
IC50 (Vero): > 50 µM
IC50 (HEK293): > 50 µM
IC50 (MDA-MB-231): > 50 µM

O=C(c1ccc(OCCN2CCCCC2)cc1)C1[C@H](c2ccccc2)[C@@H](c2ccccc2)NC12C(=O)Nc1ccc(Cl)cc12 (some centres undefined)
Activity (Mus musculus [2]): Active
Activity (Mus musculus [3]): Non-toxic
Activity (MCF7 [4]): Active
Activity (MCF7 [5]): Active
Activity (MCF7 [6]): Active
Activity (MCF7 [7]): Active
Activity (Mus musculus [8]): Active
Activity (Homo sapiens [9]): Active
Activity (Homo sapiens [10]): Active
Activity [11]: 90%
Activity (MCF7 [12]): 90%
Activity (Homo sapiens [13]): Active
Activity (Mus musculus [14]): Non-toxic
Activity (Homo sapiens [15]): Active
Ratio (MCF7 [16]): 2.5
Activity (Mus musculus [17]): Non-toxic
Activity (MCF7 [18]): Dose-dependent effect
Activity (MCF7 [19]): Active
Activity (MCF7 [20]): Active
IC50 (MCF7 [1]): 6.5 µM
Activity (Mus musculus [21]): Active
Activity (Homo sapiens [22]): Active
Ratio [23]: 2.5
Activity (Mus musculus [24]): Non-toxic
IC50 (Vero): > 50 µM
Activity (MCF7 [25]): inactive
Activity (Mus musculus [26]): Non-toxic
Activity (MCF7 [27]): Active
Activity (MCF7 [28]): 66%
Activity (MCF7 [29]): Active
Activity (MCF7 [30]): Active
Activity (Homo sapiens [31]): Active
IC50 (HEK293): > 50 µM
Activity (MCF7 [32]): 66%
Activity (MCF7 [33]): Active
IC50 (MDA-MB-231): 3.7 µM
Activity (Mus musculus [34]): Non-toxic

COc1ccc([C@H]2C(C(=O)c3ccccc3)C3(N[C@@H]2c2ccccc2)C(=O)Nc2ccccc23)cc1 (some centres undefined)
IC50 (MCF7 [1]): 20.6 µM
IC50 (Vero): 43.5 µM
IC50 (HEK293): > 50 µM
IC50 (MDA-MB-231): 30.5 µM

CCN1C(=O)C2(N[C@H](c3ccccc3)[C@@H](c3ccccc3)C2C(=O)c2ccc(OCCN3CCOCC3)cc2)c2ccccc21 (some centres undefined)
IC50 (MCF7 [1]): > 50 µM
IC50 (Vero): > 50 µM
IC50 (HEK293): > 50 µM
IC50 (MDA-MB-231): > 50 µM
